Measurements reported in ChEMBL document CHEMBL4138126, “Synthesis, antiproliferative, anti-tubulin activity, and docking study of new 1,2,4-triazoles as potential combretastatin analogues” (Eur J Med Chem, 2017).

Tests used:
NCI/ADR-RES = assay: Growth inhibition of human NCI-ADR-RES cells assessed as cell growth at 10 uM after 48 hrs by sulforhodamine B assay; format: functional; settings: read-out: Activity
How it was run: (§1)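 NCI 60-cell-line panel screen (nine cancer types). Compounds added at single concentration 10^-5 M, cultures incubated 48 h; growth inhibition percentages reported.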

COLO 205 = assay: Growth inhibition of human COLO205 cells assessed as cell growth at 10 uM after 48 hrs by sulforhodamine B assay; format: functional; settings: COLO 205, 48 h, read-out: Activity; how it was run: as §1
NCI-H226 = assay: Growth inhibition of human NCI-H226 cells assessed as cell growth at 10 uM after 48 hrs by sulforhodamine B assay; format: functional; settings: NCI-H226, 48 h, read-out: Activity; how it was run: as §1
EKVX = assay: Growth inhibition of human EKVX cells assessed as cell growth at 10 uM after 48 hrs by sulforhodamine B assay; format: functional; settings: read-out: Activity; how it was run: as §1
[1] = Inhibition of beta tubulin polymerisation in human HepG2 cells incubated for 2 hrs using TMB substrate by ELISA; format: cell-based; settings: HepG2, 2 h
SK-OV-3 = assay: Growth inhibition of human SKOV3 cells assessed as cell growth at 10 uM after 48 hrs by sulforhodamine B assay; format: functional; settings: SK-OV-3, 48 h, read-out: Activity; how it was run: as §1
IGROV-1 = assay: Growth inhibition of human IGROV1 cells assessed as cell growth at 10 uM after 48 hrs by sulforhodamine B assay; format: functional; settings: IGROV-1, 48 h, read-out: Activity; how it was run: as §1
OVCAR-3 = assay: Growth inhibition of human OVCAR3 cells assessed as cell growth at 10 uM after 48 hrs by sulforhodamine B assay; format: functional; settings: OVCAR-3, 48 h, read-out: Activity; how it was run: as §1
OVCAR-8 = assay: Growth inhibition of human OVCAR8 cells assessed as cell growth at 10 uM after 48 hrs by sulforhodamine B assay; format: functional; settings: OVCAR-8, 48 h, read-out: Activity; how it was run: as §1
MDA-MB-435 = assay: Growth inhibition of human MDA-MB-435 cells assessed as cell growth at 10 uM after 48 hrs by sulforhodamine B assay; format: functional; settings: MDA-MB-435, 48 h, read-out: Activity; how it was run: as §1
NCI-H23 = assay: Growth inhibition of human NCI-H23 cells assessed as cell growth at 10 uM after 48 hrs by sulforhodamine B assay; format: functional; settings: NCI-H23, 48 h, read-out: Activity; how it was run: as §1
HepG2 [2] = assay: Inhibition of beta tubulin polymerisation in human HepG2 cells incubated for 2 hrs using TMB substrate by ELISA relative to untreated control; format: cell-based; design: concentration or dose not given beside the values; settings: dose or concentration not given here
SNB-19 = assay: Growth inhibition of human SNB19 cells assessed as cell growth at 10 uM after 48 hrs by sulforhodamine B assay; format: functional; settings: SNB-19, 48 h, read-out: Activity
How it was run: (§2)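 NCI 60-cell-line panel from nine tumour types (leukaemia, lung, colon, CNS, melanoma, ovarian, renal, prostate, breast). Each compound was added at one single concentration, and cultures were incubated for 48 h. Results are reported as percent growth inhibition.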

UACC-257 = assay: Growth inhibition of human UACC257 cells assessed as cell growth at 10 uM after 48 hrs by sulforhodamine B assay; format: functional; settings: UACC-257, 48 h, read-out: Activity; how it was run: as §2
M14 = assay: Growth inhibition of human M14 cells assessed as cell growth at 10 uM after 48 hrs by sulforhodamine B assay; format: functional; settings: M14, 48 h, read-out: Activity; how it was run: as §1
CAKI-1 = assay: Growth inhibition of human CAKI-1 cells assessed as cell growth at 10 uM after 48 hrs by sulforhodamine B assay; format: functional; settings: CAKI-1, 48 h, read-out: Activity; how it was run: as §1
RXF 393 = assay: Growth inhibition of human RXF393 cells assessed as cell growth at 10 uM after 48 hrs by sulforhodamine B assay; format: functional; settings: RXF 393, 48 h, read-out: Activity; how it was run: as §1
NCI-H460 = assay: Growth inhibition of human NCI-H460 cells assessed as cell growth at 10 uM after 48 hrs by sulforhodamine B assay; format: functional; settings: NCI-H460, 48 h, read-out: Activity; how it was run: as §1
Hs-578T = assay: Growth inhibition of human Hs 578T cells assessed as cell growth at 10 uM after 48 hrs by sulforhodamine B assay; format: functional; settings: read-out: Activity; how it was run: as §1
HL-60 = assay: Cytotoxicity in human HL60 cells assessed as reduction in cell viability incubated for 48 hrs by MTT assay; format: functional, cell-based; settings: HL-60, 48 h
How it was run: (§3)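 HepG2 and HL60 (ATCC) grown in DMEM with 10% FBS, 2 mM L-glutamine, penicillin/streptomycin, amphotericin B at 37 °C, 5% CO2. Samples dissolved in DMSO, diluted thousandfold in assay. Cells seeded in serum-free medium, treated with serial concentrations 48 h; MTT 4 h, formazan dissolved in acidified isopropanol, A570. Triplicates averaged; viability relative to untreated/vehicle control.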

T47D = assay: Growth inhibition of human T47D cells assessed as cell growth at 10 uM after 48 hrs by sulforhodamine B assay; format: functional; settings: read-out: Activity; how it was run: as §2
MDA-MB-468 = assay: Growth inhibition of human MDA-MB-468 cells assessed as cell growth at 10 uM after 48 hrs by sulforhodamine B assay; format: functional; settings: MDA-MB-468, 48 h, read-out: Activity; how it was run: as §1
OVCAR-5 = assay: Growth inhibition of human OVCAR5 cells assessed as cell growth at 10 uM after 48 hrs by sulforhodamine B assay; format: functional; settings: OVCAR-5, 48 h, read-out: Activity; how it was run: as §1
HepG2 [3] = assay: Cytotoxicity in human HepG2 cells assessed as reduction in cell viability incubated for 48 hrs by MTT assay; format: functional, cell-based; settings: HepG2, 48 h; how it was run: as §3
SF-295 = assay: Growth inhibition of human SF295 cells assessed as cell growth at 10 uM after 48 hrs by sulforhodamine B assay; format: functional; settings: SF-295, 48 h, read-out: Activity; how it was run: as §1
SK-MEL-28 = assay: Growth inhibition of human SK-MEL-28 cells assessed as cell growth at 10 uM after 48 hrs by sulforhodamine B assay; format: functional; settings: SK-MEL-28, 48 h, read-out: Activity; how it was run: as §1
HCC 2998 = assay: Growth inhibition of human HCC2998 cells assessed as cell growth at 10 uM after 48 hrs by sulforhodamine B assay; format: functional; settings: HCC 2998, 48 h, read-out: Activity; how it was run: as §1
UACC-62 = assay: Growth inhibition of human UACC62 cells assessed as cell growth at 10 uM after 48 hrs by sulforhodamine B assay; format: functional; settings: UACC-62, 48 h, read-out: Activity; how it was run: as §2
K562 = assay: Growth inhibition of human K562 cells assessed as cell growth at 10 uM after 48 hrs by sulforhodamine B assay; format: functional; settings: K562, 48 h, read-out: Activity; how it was run: as §1
SN12C = assay: Growth inhibition of human SN12C cells assessed as cell growth at 10 uM after 48 hrs by sulforhodamine B assay; format: functional; settings: read-out: Activity; how it was run: as §2
SK-MEL-5 = assay: Growth inhibition of human SK-MEL-5 cells assessed as cell growth at 10 uM after 48 hrs by sulforhodamine B assay; format: functional; settings: SK-MEL-5, 48 h, read-out: Activity; how it was run: as §1
HepG2 [4] = assay: Induction of cell cycle arrest in human HepG2 cells assessed as accumulation at G1 phase at cytotoxic IC50 by propidium iodide staining based flow cytometry (reference value: 66.4%); format: functional
HepG2 [5] = assay: Induction of apoptosis in human HepG2 cells assessed as necrotic cells level at 1.41 uM by Annexin V and propidium iodide staining based flow cytometry; format: functional

## CCOc1ccc(-n2nc(C(=O)Nc3cccc(OC)c3)nc2-c2cc(OC)c(OC)c(OC)c2)cc1
NCI/ADR-RES
  growth at 10 µM: 77.5%
COLO 205
  growth at 10 µM: 66.6%
NCI-H226
  growth at 10 µM: 77.3%
EKVX
  growth at 10 µM: 77.7%
[1]
  IC50: 36800 nM
SK-OV-3
  growth at 10 µM: 96.5%
IGROV-1
  growth at 10 µM: 90.7%
OVCAR-3
  growth at 10 µM: 78.7%
OVCAR-8
  growth at 10 µM: 53.1%
MDA-MB-435
  growth at 10 µM: 86.8%
NCI-H23
  growth at 10 µM: 85.9%
HepG2 [2]
  inhibition: 49.6%
SNB-19
  growth at 10 µM: 83.9%
UACC-257
  growth at 10 µM: 94.7%
M14
  growth at 10 µM: 83.7%
CAKI-1
  growth at 10 µM: 72.5%
RXF 393
  growth at 10 µM: 90.2%
NCI-H460
  growth at 10 µM: 79.3%
Hs-578T
  growth at 10 µM: 73.2%
HL-60
  IC50: 16600 nM
T47D
  growth at 10 µM: 58.5%
MDA-MB-468
  growth at 10 µM: 93.4%
OVCAR-5
  growth at 10 µM: 95.5%
HepG2 [3]
  IC50: 36800 nM
SF-295
  growth at 10 µM: 68.5%

## CCOc1ccc(-n2nc(C(=O)NCc3ccccc3OC)nc2-c2cc(OC)c(OC)c(OC)c2)cc1
NCI/ADR-RES
  growth at 10 µM: 27.8%
COLO 205
  growth at 10 µM: 30.3%
NCI-H226
  growth at 10 µM: 62.5%
EKVX
  growth at 10 µM: 41.3%
SK-MEL-28
  growth at 10 µM: 36.6%
[1]
  IC50: 600 nM
SK-OV-3
  growth at 10 µM: 67.1%
IGROV-1
  growth at 10 µM: 43.7%
OVCAR-3
  growth at 10 µM: 49.4%
OVCAR-8
  growth at 10 µM: 43.7%
HCC 2998
  growth at 10 µM: 57.5%
MDA-MB-435
  growth at 10 µM: 22.1%
NCI-H23
  growth at 10 µM: 60.8%
HepG2 [2]
  inhibition: 85.6%
UACC-62
  growth at 10 µM: 37%
K562
  growth at 10 µM: 22.1%
SNB-19
  growth at 10 µM: 45.2%
SN12C
  growth at 10 µM: 39.7%
UACC-257
  growth at 10 µM: 62.7%
SK-MEL-5
  growth at 10 µM: -1.22%
M14
  growth at 10 µM: 42.1%
CAKI-1
  growth at 10 µM: 25.9%
RXF 393
  growth at 10 µM: 43.5%
NCI-H460
  growth at 10 µM: 30.5%
Hs-578T
  growth at 10 µM: 55.1%
HL-60
  IC50: 600 nM
T47D
  growth at 10 µM: 17%
MDA-MB-468
  growth at 10 µM: 72.4%
OVCAR-5
  growth at 10 µM: 74.2%
HepG2 [3]
  IC50: 620 nM
SF-295
  growth at 10 µM: 34.8%

## CCOc1ccc(-n2nc(C(=O)NCc3cc(F)cc(F)c3)nc2-c2cc(OC)c(OC)c(OC)c2)cc1
NCI/ADR-RES
  growth at 10 µM: 61.7%
HepG2 [4]
  Activity: 35.4%
COLO 205
  growth at 10 µM: 65%
NCI-H226
  growth at 10 µM: 65.2%
EKVX
  growth at 10 µM: 62.8%
SK-MEL-28
  growth at 10 µM: 65.3%
[1]
  IC50: 1400 nM
SK-OV-3
  growth at 10 µM: 76%
IGROV-1
  growth at 10 µM: 62.5%
OVCAR-3
  growth at 10 µM: 71.2%
OVCAR-8
  growth at 10 µM: 75%
HCC 2998
  growth at 10 µM: 84%
MDA-MB-435
  growth at 10 µM: 67%
HepG2 [5]
  Activity: 3%
NCI-H23
  growth at 10 µM: 81.8%
HepG2 [2]
  inhibition: 71.8%
UACC-62
  growth at 10 µM: 57.9%
K562
  growth at 10 µM: 62%
SNB-19
  growth at 10 µM: 62.3%
SN12C
  growth at 10 µM: 67.8%
UACC-257
  growth at 10 µM: 50.5%
SK-MEL-5
  growth at 10 µM: 50.1%
M14
  growth at 10 µM: 65.2%
CAKI-1
  growth at 10 µM: 44.4%
RXF 393
  growth at 10 µM: 68.6%
NCI-H460
  growth at 10 µM: 66.1%
Hs-578T
  growth at 10 µM: 75.7%
HL-60
  IC50: 950 nM
T47D
  growth at 10 µM: 44.1%
MDA-MB-468
  growth at 10 µM: 73.6%
OVCAR-5
  growth at 10 µM: 85%
HepG2 [3]
  IC50: 1410 nM
SF-295
  growth at 10 µM: 65.2%
